Source: ChEMBL document CHEMBL4177600, “Identification of novel PI3K inhibitors through a scaffold hopping strategy” (Bioorg Med Chem Lett, 2017)
In brackets after ≈: the same amount, converted by molar mass.

Key:
[1] = molecular target: Insulin receptor (Homo sapiens) (UniProt P06213); experiment: Inhibition of recombinant human N-terminal GST-tagged INSR (G989 to S1382 residues) expressed in baculovirus infected Sf9 cells at 1 uM using Poly(Ala,Glu,Lys,Tyr)6:2:5:1 as substrate by filter binding method relative to control
Sequence of Insulin receptor (Homo sapiens) (P06213 28-758 limits assumed): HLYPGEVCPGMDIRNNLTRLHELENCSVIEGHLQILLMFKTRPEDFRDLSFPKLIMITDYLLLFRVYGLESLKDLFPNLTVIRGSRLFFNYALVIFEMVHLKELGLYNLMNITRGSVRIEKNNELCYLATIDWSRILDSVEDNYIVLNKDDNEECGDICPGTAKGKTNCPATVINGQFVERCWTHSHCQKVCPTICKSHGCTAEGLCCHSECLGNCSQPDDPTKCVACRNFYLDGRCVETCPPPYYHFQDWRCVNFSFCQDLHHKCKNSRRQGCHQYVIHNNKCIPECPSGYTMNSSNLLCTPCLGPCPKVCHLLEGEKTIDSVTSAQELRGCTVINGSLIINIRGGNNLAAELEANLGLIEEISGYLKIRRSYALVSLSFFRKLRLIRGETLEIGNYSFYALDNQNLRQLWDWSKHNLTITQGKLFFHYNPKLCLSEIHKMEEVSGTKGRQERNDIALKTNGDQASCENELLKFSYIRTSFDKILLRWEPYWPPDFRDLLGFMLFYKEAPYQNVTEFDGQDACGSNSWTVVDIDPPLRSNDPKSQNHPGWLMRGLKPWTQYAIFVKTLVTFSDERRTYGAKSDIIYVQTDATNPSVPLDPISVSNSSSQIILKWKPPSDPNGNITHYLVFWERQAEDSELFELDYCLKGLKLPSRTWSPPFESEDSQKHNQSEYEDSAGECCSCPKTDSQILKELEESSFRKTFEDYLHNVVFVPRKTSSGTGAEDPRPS
Sequence of Insulin receptor (Homo sapiens) (P06213 763-1382 limits assumed): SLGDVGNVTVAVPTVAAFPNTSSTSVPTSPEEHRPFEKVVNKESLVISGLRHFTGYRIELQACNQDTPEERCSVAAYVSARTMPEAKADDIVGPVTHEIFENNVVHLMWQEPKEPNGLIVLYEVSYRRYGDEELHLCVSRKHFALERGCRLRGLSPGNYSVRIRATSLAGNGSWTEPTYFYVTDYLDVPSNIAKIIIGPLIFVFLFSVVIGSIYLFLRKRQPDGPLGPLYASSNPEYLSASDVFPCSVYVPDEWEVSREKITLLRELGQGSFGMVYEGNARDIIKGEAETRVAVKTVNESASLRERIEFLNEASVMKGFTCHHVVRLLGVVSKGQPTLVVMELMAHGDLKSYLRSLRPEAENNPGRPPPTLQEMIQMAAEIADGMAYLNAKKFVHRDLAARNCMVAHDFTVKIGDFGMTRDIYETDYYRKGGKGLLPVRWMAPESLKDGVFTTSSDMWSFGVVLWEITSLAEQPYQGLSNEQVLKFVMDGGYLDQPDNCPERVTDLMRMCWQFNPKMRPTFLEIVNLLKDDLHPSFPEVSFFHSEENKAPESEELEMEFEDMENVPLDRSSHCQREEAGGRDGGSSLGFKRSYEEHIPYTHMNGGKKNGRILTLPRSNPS
Outline: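 Kinase panel of 24 enzymes, each tested at 1 µM; percent inhibition reported as the average of two independent data points.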

[2] = molecular target: Dual specificity mitogen-activated protein kinase kinase 1 (Homo sapiens) (UniProt Q02750); experiment: Inhibition of wild-type human MEK1 (M1 to V393 residues) expressed in Sf9 insect cells at 1 uM using ERK2-K54R as substrate by filter binding method relative to control
Sequence of Dual specificity mitogen-activated protein kinase kinase 1 (Homo sapiens) (Q02750 whole entry, the tested form may be a part): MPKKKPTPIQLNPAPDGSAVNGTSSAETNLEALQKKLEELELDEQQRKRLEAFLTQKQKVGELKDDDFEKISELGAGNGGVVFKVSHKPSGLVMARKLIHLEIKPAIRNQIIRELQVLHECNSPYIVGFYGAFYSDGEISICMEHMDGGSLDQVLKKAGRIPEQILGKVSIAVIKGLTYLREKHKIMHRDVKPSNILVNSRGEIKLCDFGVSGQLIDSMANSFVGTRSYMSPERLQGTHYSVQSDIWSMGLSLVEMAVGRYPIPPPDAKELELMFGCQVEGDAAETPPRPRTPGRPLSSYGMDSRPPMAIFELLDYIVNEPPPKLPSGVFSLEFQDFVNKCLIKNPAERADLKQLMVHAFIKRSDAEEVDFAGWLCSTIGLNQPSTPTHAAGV
Outline: (§1)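 Single-point screen at 1 µM in a 24-kinase panel run externally; each value is the average of two independent data points. The detailed assay conditions are given only on the provider's site.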

[3] = molecular target: Platelet-derived growth factor receptor alpha (Homo sapiens) (UniProt P16234); experiment: Inhibition of recombinant human N-terminal GST/His6-tagged PDGFRalpha (Q551 to L1089 residues) expressed in Sf9 insect cells at 1 uM using TRK-C-derived peptide as substrate by filter binding method relative to control; outline: as §1
Sequence of Platelet-derived growth factor receptor alpha (Homo sapiens) (P16234 whole entry, the tested form may be a part): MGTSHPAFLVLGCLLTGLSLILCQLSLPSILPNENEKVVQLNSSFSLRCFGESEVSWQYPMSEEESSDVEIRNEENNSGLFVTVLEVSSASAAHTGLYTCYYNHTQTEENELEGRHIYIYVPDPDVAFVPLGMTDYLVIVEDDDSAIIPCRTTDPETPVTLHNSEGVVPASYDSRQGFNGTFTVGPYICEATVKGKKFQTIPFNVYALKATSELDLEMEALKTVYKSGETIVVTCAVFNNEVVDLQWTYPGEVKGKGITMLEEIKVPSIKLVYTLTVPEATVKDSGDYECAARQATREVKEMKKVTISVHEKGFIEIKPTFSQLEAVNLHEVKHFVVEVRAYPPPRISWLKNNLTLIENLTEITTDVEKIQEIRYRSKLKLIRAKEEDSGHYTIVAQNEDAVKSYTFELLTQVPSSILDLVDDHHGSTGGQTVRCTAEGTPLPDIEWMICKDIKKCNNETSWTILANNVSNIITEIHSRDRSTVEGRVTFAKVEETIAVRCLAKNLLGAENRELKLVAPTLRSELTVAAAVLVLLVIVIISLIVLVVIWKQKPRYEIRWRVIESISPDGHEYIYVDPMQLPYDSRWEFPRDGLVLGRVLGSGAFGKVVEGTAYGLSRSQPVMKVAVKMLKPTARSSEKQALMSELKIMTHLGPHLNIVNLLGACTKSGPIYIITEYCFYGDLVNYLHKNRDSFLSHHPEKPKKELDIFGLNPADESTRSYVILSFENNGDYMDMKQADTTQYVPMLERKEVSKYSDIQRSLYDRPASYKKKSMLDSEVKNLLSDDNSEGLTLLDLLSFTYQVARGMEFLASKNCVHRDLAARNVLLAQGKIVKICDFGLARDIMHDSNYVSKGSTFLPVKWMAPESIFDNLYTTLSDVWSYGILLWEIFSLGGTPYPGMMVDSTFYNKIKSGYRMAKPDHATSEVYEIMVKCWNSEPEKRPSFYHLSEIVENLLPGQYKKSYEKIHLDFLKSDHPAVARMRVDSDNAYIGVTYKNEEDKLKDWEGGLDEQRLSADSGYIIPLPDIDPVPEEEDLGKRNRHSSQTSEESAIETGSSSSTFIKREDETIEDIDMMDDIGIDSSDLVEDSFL

[4] = molecular target: T1, 3-phosphoinositide-dependent protein kinase 1 (Homo sapiens) (UniProt O15530); experiment: Inhibition of recombinant human N-terminal His6-tagged PDK1 (M1 to M460 residues) expressed in Sf9 insect cells at 1 uM using LRRWSLG as substrate by filter binding method relative to control; outline: as §1
T1 sequence (whole entry): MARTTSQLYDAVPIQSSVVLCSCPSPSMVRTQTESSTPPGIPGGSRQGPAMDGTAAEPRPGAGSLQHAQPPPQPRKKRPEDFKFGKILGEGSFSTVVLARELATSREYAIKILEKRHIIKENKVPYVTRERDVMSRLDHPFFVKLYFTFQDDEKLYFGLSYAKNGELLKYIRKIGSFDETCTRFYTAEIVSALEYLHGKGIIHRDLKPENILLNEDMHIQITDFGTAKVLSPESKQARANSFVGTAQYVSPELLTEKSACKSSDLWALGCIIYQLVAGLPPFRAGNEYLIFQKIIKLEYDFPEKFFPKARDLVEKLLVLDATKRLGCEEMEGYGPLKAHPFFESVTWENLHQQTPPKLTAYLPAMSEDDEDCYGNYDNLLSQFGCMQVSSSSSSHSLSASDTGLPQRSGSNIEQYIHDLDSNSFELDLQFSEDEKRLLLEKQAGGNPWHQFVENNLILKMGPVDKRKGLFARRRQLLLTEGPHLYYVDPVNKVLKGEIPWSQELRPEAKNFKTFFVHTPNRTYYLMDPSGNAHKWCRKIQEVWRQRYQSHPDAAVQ

[5] = molecular target: CYP2C19 (Homo sapiens, UniProt P33261); experiment: Inhibition of CYP2C19 (unknown origin) at 10 uM relative to control; assay type: ADME
Sequence of CYP2C19 (P33261 whole entry): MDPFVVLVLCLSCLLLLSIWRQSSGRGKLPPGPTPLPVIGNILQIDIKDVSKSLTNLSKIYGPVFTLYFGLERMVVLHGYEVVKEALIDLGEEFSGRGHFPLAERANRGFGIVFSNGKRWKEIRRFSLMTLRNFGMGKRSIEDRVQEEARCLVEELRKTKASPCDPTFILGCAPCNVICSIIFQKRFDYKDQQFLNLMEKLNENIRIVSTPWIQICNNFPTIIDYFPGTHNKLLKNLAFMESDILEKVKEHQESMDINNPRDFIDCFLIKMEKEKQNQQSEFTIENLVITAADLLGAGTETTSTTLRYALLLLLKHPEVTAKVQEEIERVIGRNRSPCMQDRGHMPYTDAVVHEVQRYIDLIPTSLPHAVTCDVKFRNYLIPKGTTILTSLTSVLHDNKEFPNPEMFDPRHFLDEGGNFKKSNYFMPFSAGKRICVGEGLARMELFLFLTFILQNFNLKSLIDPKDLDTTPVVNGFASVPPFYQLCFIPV
Outline: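 CYP1A2, 2C9, 2C19, 2D6 and 3A4 inhibition measured at 10 µM test compound in duplicate; percent inhibition reported.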

[6] = molecular target: Voltage-gated inwardly rectifying potassium channel KCNH2 (Homo sapiens, UniProt Q12809); experiment: Inhibition of human ERG by Tracer Red dye based fluorescence polarization assay
Sequence of Voltage-gated inwardly rectifying potassium channel KCNH2 (Q12809 whole entry): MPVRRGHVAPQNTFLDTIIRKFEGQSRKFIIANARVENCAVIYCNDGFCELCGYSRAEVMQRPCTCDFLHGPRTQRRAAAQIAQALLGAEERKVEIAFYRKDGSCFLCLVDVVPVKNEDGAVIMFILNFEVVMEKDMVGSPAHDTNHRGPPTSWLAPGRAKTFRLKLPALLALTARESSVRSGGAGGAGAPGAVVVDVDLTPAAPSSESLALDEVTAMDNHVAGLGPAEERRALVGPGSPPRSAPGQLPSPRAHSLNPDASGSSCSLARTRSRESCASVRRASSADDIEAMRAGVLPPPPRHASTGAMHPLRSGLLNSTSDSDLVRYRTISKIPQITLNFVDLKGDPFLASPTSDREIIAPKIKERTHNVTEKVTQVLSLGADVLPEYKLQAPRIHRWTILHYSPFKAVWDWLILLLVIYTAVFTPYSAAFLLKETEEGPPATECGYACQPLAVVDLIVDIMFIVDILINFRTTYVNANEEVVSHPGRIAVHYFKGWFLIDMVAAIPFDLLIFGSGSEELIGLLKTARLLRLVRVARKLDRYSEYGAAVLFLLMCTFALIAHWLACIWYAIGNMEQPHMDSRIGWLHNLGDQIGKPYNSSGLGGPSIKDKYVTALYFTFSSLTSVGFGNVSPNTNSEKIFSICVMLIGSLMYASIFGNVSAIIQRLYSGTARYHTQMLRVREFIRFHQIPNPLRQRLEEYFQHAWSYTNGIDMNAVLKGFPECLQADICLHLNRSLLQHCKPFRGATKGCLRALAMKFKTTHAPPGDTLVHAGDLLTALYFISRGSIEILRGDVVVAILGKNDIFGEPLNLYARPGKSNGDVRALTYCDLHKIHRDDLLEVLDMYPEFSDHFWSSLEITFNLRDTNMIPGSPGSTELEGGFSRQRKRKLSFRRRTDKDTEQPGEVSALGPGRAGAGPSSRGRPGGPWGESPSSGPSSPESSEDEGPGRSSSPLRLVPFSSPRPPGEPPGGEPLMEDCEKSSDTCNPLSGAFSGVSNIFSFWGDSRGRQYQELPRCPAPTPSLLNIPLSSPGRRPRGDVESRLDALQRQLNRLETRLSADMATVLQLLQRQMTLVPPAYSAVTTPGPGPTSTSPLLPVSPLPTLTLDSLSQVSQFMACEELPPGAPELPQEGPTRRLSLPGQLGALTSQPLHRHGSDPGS
Outline: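 hERG binding measured with Predictor hERG kit per kit instructions, read by fluorescence polarization.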

[7] = Half-life in BALB-C mouse at 5 mg/kg, iv by LC-MS/MS analysis; assay type: ADME, organism-based; conditions: in vivo
Outline: (§2)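 BALB-C mice dosed IV (10% NMP/50% PEG300/40% saline) or PO (10% NMP/90% PEG300). Plasma sampled at 6 (IV) or 8 (PO) time points; compound measured by LC/MS/MS. Parameters from bicompartmental model fit; each value is the mean of 3 independent samples.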

[8] = Clearance in BALB-C mouse at 5 mg/kg, iv by LC-MS/MS analysis; assay type: ADME, organism-based; conditions: in vivo
Outline: (§3)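 Mice (BALB-C) given IV dose in 10% NMP/50% PEG300/40% saline; plasma sampled at 6 times, levels by LC/MS/MS.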

[9] = Volume of distribution in BALB-C mouse at 5 mg/kg, iv by LC-MS/MS analysis; assay type: ADME, organism-based; conditions: in vivo
Outline: (§4)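 BALB-C mice dosed IV in 10% NMP/50% PEG300/40% saline or PO in 10% NMP/90% PEG300. Plasma sampled at 6 (IV) or 8 (PO) time points and quantified by LC/MS/MS. Parameters come from a bicompartmental model fit; values are means of 3 independent samples. Plasma levels were compared with AKT-P EC50 from U2OS cells converted to ng/ml.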

[10] = AUC (infinity) in BALB-C mouse at 5 mg/kg, iv by LC-MS/MS analysis; assay type: ADME, organism-based; design: dose 5 mg/kg, time infinity, route intravenous; conditions: in vivo; outline: as §2
[11] = AUC (infinity) in BALB-C mouse at 10 mg/kg, po by LC-MS/MS analysis; assay type: ADME, organism-based; design: dose 10 mg/kg, time infinity, route oral; conditions: in vivo; outline: as §2
[12] = Half-life in BALB-C mouse at 10 mg/kg, po by LC-MS/MS analysis; assay type: ADME, organism-based; conditions: in vivo; outline: as §2
[13] = test system: Mus musculus; experiment: Clearance in BALB-C mouse at 5 mg/kg, iv by LC-MS/MS analysis relative to hepatic blood flow; assay type: ADME, organism-based; conditions: in vivo
[14] = test system: U2OS; experiment: Inhibition of AKT phosphorylation in human U2OS cells
[15] = molecular target: Serine/threonine-protein kinase mTOR (Homo sapiens, UniProt P42345); experiment: Inhibition of recombinant human GST-tagged mTOR catalytic domain (1360 to 2549 residues) expressed in baculovirus expression system by AlexaFluor647-labeled kinase tracer 314 based LanthaScreen assay
[16] = Clearance in BALB-C mouse at 3 mg/kg, iv by LC-MS/MS analysis; assay type: ADME, organism-based; conditions: in vivo; outline: as §3
[17] = Volume of distribution in BALB-C mouse at 3 mg/kg, iv by LC-MS/MS analysis; assay type: ADME, organism-based; conditions: in vivo; outline: as §4
[18] = Cmax in BALB-C mouse at 9 mg/kg, po by LC-MS/MS analysis; assay type: ADME, organism-based; design: dose 9 mg/kg, route oral; conditions: in vivo; outline: as §2
[19] = test system: Mus musculus; experiment: Clearance in BALB-C mouse at 3 mg/kg, iv by LC-MS/MS analysis relative to hepatic blood flow; assay type: ADME, organism-based; conditions: in vivo
[20] = test system: Mus musculus; experiment: Time at which plasma concentration stays above cellular EC50 for inhibition of AKT phosphorylation in BALB-C mouse at 9 mg/kg, po measured up to 8 hrs by LC-MS/MS analysis; conditions: in vivo
[21] = Cmax in BALB-C mouse at 5 mg/kg, po by LC-MS/MS analysis; assay type: ADME, organism-based; design: dose 5 mg/kg, route oral; conditions: in vivo; outline: as §2
[22] = Half-life in BALB-C mouse at 5 mg/kg, po by LC-MS/MS analysis; assay type: ADME, organism-based; conditions: in vivo; outline: as §2
[23] = Oral bioavailability in BALB-C mouse at 5 mg/kg by LC-MS/MS analysis; assay type: ADME, organism-based; conditions: in vivo; outline: as §4
[24] = test system: Mus musculus; experiment: Time at which plasma concentration stays above cellular EC50 for inhibition of AKT phosphorylation in BALB-C mouse at 5 mg/kg, po measured up to 24 hrs by LC-MS/MS analysis; assay type: organism-based; conditions: in vivo; outline: as §4
[25] = test system: U2OS; experiment: Inhibition of AKT phosphorylation in human U2OS cells; remark: listed apart in the source

inhibition [1] [%]	inhibition [2] [%]	inhibition [3] [%]	inhibition [4] [%]	inhibition at 10 µM [5] [%]	half-life [7] [h]	clearance [8] [mL/min/kg]	Vd [9] [L/kg]	AUC(0-inf) [10] [ng·h/mL]	CL [13] [%]	IC50 [15] [µM]	Structure (SMILES)	IC50 [6] [µM]	also measured
< 25	< 25	< 25	< 25	< 25	–	–	–	–	–	–	CS(=O)(=O)N1CCN(Cc2cn3nc(-c4cnc(N)nc4)nc(N4CCOCC4)c3n2)CC1	> 30	–
< 25	< 25	< 25	< 25	< 25	0.26	35.5	2	2660	< 50	–	CS(=O)(=O)N1CCN(Cc2nc3c(N4CCOCC4)nc(-c4cnc(N)nc4)cn3n2)CC1	> 30	AUC(0-inf) [11]: 4690 ng·h/mL; half-life [12]: 5.28 h; EC50 [14]: 0.04138 µg/mL (≈ 0.0872 µM)
< 25	< 25	< 25	< 25	< 25	–	–	–	–	–	1.7	CS(=O)(=O)N1CCN(Cc2cc3c(N4CCOCC4)nc(-c4cnc(N)nc4)cn3n2)CC1	> 30	clearance [16]: 10.8 mL/min/kg; Vd [17]: 0.6 L/kg; Cmax [18]: 938 ng/mL; CL [19]: < 50%; Time [20]: > 8 h
< 25	< 25	< 25	< 25	< 25	1.81	10.8	1.61	7730	< 50	8.17	CS(=O)(=O)N1CCN(Cc2nc3c(N4CCOCC4)nc(-c4cnc(N)nc4)c(Cl)n3n2)CC1	> 30	Cmax [21]: 1050 ng/mL; half-life [22]: 2.7 h; bioavailability [23]: 73.1%; Time [24]: > 12 h; EC50 [25]: 0.03491 µg/mL (≈ 0.0686 µM)
